Test results taken from ChEMBL document CHEMBL2176965, “Synthesis and biological investigations of nitric oxide releasing nateglinide and meglitinide type II antidiabetic prodrugs: in-vivo antihyperglycemic activities and blood pressure lowering studies” (J Med Chem, 2012).
Calls of active or inactive are those of the source. No cut-off for these calls is given here.

Experiments:
Mus musculus [1] = test: Antihypertensive activity in C57BL/6 mouse assessed as reduction in mean blood pressure at 63.01 umol/kg, po after 1 to 3 hrs; type: functional, organism-based
[2] = Induction of NO release in PBS buffer in presence of rat serum at pH 7.4 incubated for 24 hrs; set-up: concentration or dose not given beside the values; conditions: pH 7.4, 24 h
Summary of the method: (§1)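 Compound (2.4 mL of 5.0 × 10−2 mM) incubated at 37 °C in PBS pH 7.4 with 90 μL rat serum, a source of nonspecific esterases, for 1, 3, 6 or 24 h. NO measured as nitrite by Griess reaction and expressed as % released.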

[3] = Induction of NO release in PBS buffer in presence of rat serum at pH 7.4 incubated for 6 hrs; set-up: concentration or dose not given beside the values; conditions: pH 7.4, 6 h; summary of the method: as §1
[4] = Induction of NO release in PBS buffer in presence of rat serum at pH 7.4 incubated for 1 hr; set-up: concentration or dose not given beside the values; conditions: pH 7.4, 1 h; summary of the method: as §1
[5] = Induction of NO release in PBS buffer at pH 7.4 incubated for 24 hrs; type: physicochemical; set-up: concentration or dose not given beside the values; conditions: pH 7.4, 24 h
Summary of the method: (§2)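 Compound (2.4 mL of 5.0 × 10−2 mM) incubated at 37 °C in phosphate buffer pH 7.4 for 1, 4, 6 or 24 h. Released NO quantified indirectly as nitrite by Griess reaction and expressed as % NO released.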

[6] = Induction of NO release in PBS buffer at pH 7.4 incubated for 6 hrs; type: physicochemical; set-up: concentration or dose not given beside the values; conditions: pH 7.4, 6 h; summary of the method: as §2
[7] = Induction of NO release in PBS buffer at pH 7.4 incubated for 4 hrs; type: physicochemical; set-up: concentration or dose not given beside the values; conditions: pH 7.4, 4 h; summary of the method: as §2
[8] = Induction of NO release in PBS buffer at pH 7.4 incubated for 1 hr; type: physicochemical; set-up: concentration or dose not given beside the values; conditions: pH 7.4, 1 h; summary of the method: as §2
Mus musculus [9] = test: Effect on heart rate in C57BL/6 mouse at 63.01 umol/kg, po after 6 hrs (reference value: 439 bpm); type: ADME, organism-based; conditions: in vivo
Mus musculus [10] = test: Effect on heart rate in C57BL/6 mouse at 63.01 umol/kg, po after 3 hrs (reference value: 448 bpm); type: ADME, organism-based; conditions: in vivo
Mus musculus [11] = test: Effect on heart rate in C57BL/6 mouse at 63.01 umol/kg, po after 1 hr (reference value: 449 bpm); type: ADME, organism-based; conditions: in vivo
Mus musculus [12] = test: Antihypertensive activity in C57BL/6 mouse assessed as reduction in diastolic blood pressure at 63.01 umol/kg, po after 3 hrs; type: functional, organism-based; conditions: Artery
Mus musculus [13] = test: Antihypertensive activity in C57BL/6 mouse assessed as reduction in systolic blood pressure at 63.01 umol/kg, po after 6 hrs (reference value: 126.2 mmHg); type: functional, Artery
Mus musculus [14] = test: Antihypertensive activity in C57BL/6 mouse assessed as reduction in systolic blood pressure at 63.01 umol/kg, po after 3 hrs (reference value: 118.3 mmHg); type: functional, Artery
Mus musculus [15] = test: Antihypertensive activity in C57BL/6 mouse assessed as reduction in systolic blood pressure at 63.01 umol/kg, po after 1 hr (reference value: 126.5 mmHg); type: functional, Artery
Rattus norvegicus [16] = test: Induction of hyperglycemia in streptozotocin-induced diabetic Sprague-Dawley rat assessed as increase in blood glucose level at 63.01 umol/kg, po after 24 hrs relative to control; type: organism-based; conditions: in vivo
Summary of the method: (§3)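 Male Sprague−Dawley rats (300−350 g) made diabetic with streptozotocin 65 mg/kg ip in citrate buffer pH 4.5, nonfasting. Animals with blood glucose 20−30 mmol/L at 48 h were selected, n = 4 per group. Oral dose 63.01 μmol/kg in water with 1% methyl cellulose; vehicle controls. Tail-vein glucose read by glucometer at 1, 3, 6, 24 h; change expressed as % of the 0 h level.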

Rattus norvegicus [17] = test: Antihyperglycemic activity in streptozotocin-induced diabetic Sprague-Dawley rat assessed as reduction in blood glucose level at 63.01 umol/kg, po after 6 hrs relative to control; type: functional; summary of the method: as §3
Rattus norvegicus [18] = test: Antihyperglycemic activity in streptozotocin-induced diabetic Sprague-Dawley rat assessed as reduction in blood glucose level at 63.01 umol/kg, po after 3 hrs relative to control; type: functional; set-up: scale not given: the % may be the effect or the level left; summary of the method: as §3
Rattus norvegicus [19] = test: Antihyperglycemic activity in streptozotocin-induced diabetic Sprague-Dawley rat assessed as reduction in blood glucose level at 63.01 umol/kg, po after 1 hr relative to control; type: functional; set-up: scale not given: the % may be the effect or the level left; summary of the method: as §3
[20] = Induction of NO release in PBS buffer in presence of rat serum at pH 7.4 incubated for 3 hrs; set-up: concentration or dose not given beside the values; conditions: pH 7.4, 3 h
Rattus norvegicus [21] = organism: Rattus norvegicus; test: Activation of soluble guanylyl cyclase in rat superior mesenteric arteries assessed as reversal of phenylephrine-induced tone in presence of ODQ at 1 uM by wire myography
Summary of the method: (§4)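 Denudation confirmed by no relaxation to acetylcholine (10 μM). Tone raised to 75% of maximal with phenylephrine (1−3 μM). Compounds added at 1 μM, without or with ODQ (10 μM), a soluble guanylyl cyclase inhibitor.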

Rattus norvegicus [22] = organism: Rattus norvegicus; test: Activation of soluble guanylyl cyclase in rat superior mesenteric arteries assessed as reversal of phenylephrine-induced tone at 1 uM by wire myography; summary of the method: as §4
Rattus norvegicus [23] = test: Induction of hyperglycemia in streptozotocin-induced diabetic Sprague-Dawley rat assessed as increase in blood glucose level at 63.01 umol/kg, po after 24 hrs relative to control; conditions: in vivo
Mus musculus [24] = test: Antihypertensive activity in C57BL/6 mouse assessed as reduction in diastolic blood pressure at 63.01 umol/kg, po after 1 to 3 hrs; type: functional, organism-based; conditions: Artery
Rattus norvegicus [25] = test: Antihyperglycemic activity in streptozotocin-induced diabetic Sprague-Dawley rat assessed as reduction in blood glucose level at 63.01 umol/kg, po after 24 hrs relative to control; type: functional, organism-based; summary of the method: as §3

Activity [2] | Activity [3] | Activity [4] | Activity [5] | Activity [6] | Activity [7] | Activity [8] | Activity [20] | Compound | Activity (Mus musculus [1]) | Activity (Mus musculus [9]) | Activity (Mus musculus [10]) | Activity (Mus musculus [11]) | Activity (Mus musculus [13]) | Activity (Mus musculus [15]) | Activity (Rattus norvegicus [16]) | Activity (Rattus norvegicus [17]) | Activity (Rattus norvegicus [18]) | Activity (Rattus norvegicus [19]) | Activity (Rattus norvegicus [23]) | Activity (Mus musculus [24]) | other results
65.3% | 50.1% | 40.2% | 59.9% | 52.7% | 6.8% | 6.7% | 47.2% | CC(C)[C@H]1CC[C@H](C(=O)N[C@H](Cc2ccccc2)C(=O)OCO/N=[N+](/[O-])N2CCCC2)CC1 | Active | 435 bpm | 458 bpm | 454 bpm | 134.3 mmHg | 108.4 mmHg | 48.7% | inactive | 22.6% | 8.1% | – | – | Activity (Mus musculus [12]): inactive; Activity (Mus musculus [14]): 106.2 mmHg
6.3% | 3.9% | 1.3% | 9.2% | 7.7% | 7.5% | 6.7% | 1.9% | CC(C)[C@H]1CC[C@H](C(=O)N[C@H](Cc2ccccc2)C(=O)OCCO[N+](=O)[O-])CC1 | – | 435 bpm | 458 bpm | 454 bpm | 103.4 mmHg | 129.9 mmHg | Non-toxic | 20.5% | 13.4% | 8.2% | Non-toxic | – | Activity (Rattus norvegicus [21]): inactive; Activity (Rattus norvegicus [22]): Active
72.2% | 57.2% | 44.9% | 61.3% | 58.8% | 5.1% | 4.4% | 50.2% | CCN(CC)/[N+]([O-])=N\OCOC(=O)[C@@H](Cc1ccccc1)NC(=O)[C@H]1CC[C@H](C(C)C)CC1 | Active | 435 bpm | 458 bpm | 454 bpm | 134.4 mmHg | 113 mmHg | Non-toxic | 34.1% | 23.5% | 21.1% | Non-toxic | Active | Activity (Rattus norvegicus [21]): inactive; Activity (Rattus norvegicus [22]): Active; Activity (Mus musculus [14]): 98.1 mmHg
60.5% | 59.2% | 37.6% | 8.9% | 7.2% | 5.7% | 5.1% | 51.7% | COc1ccc(Cl)cc1C(=O)NCCc1ccc(C(=O)OCO/N=[N+](\[O-])N2CCCC2)cc1 | Active | 435 bpm | 458 bpm | 454 bpm | 103.4 mmHg | 90.3 mmHg | Non-toxic | – | 12.5% | 20% | Non-toxic | Active | Activity (Rattus norvegicus [25]): inactive

More lines, now with the values behind:

Compound | Activity [2] | Activity [3] | Activity [4] | Activity [5] | Activity [6] | Activity [7] | Activity [8] | Activity [20] | Activity (Mus musculus [1]) | Activity (Mus musculus [9]) | Activity (Mus musculus [10]) | Activity (Mus musculus [11]) | Activity (Mus musculus [13]) | Activity (Mus musculus [15]) | Activity (Rattus norvegicus [16]) | Activity (Rattus norvegicus [17]) | Activity (Rattus norvegicus [18]) | Activity (Rattus norvegicus [19]) | Activity (Rattus norvegicus [23]) | Activity (Mus musculus [24]) | other results
CC(C)[C@H]1CC[C@H](C(=O)N[C@H](Cc2ccccc2)C(=O)O)CC1 [NATEGLINIDE] | – | – | – | – | – | – | – | – | – | – | – | – | – | – | – | 30.6% | 26.4% | 13.8% | – | – | –
CCN(CC)/[N+]([O-])=N/OCOC(=O)c1ccc(CCNC(=O)c2cc(Cl)ccc2OC)cc1 | 63.6% | 61.5% | 54.5% | 6.5% | 6.1% | 6% | 4.2% | 55.9% | Active | 435 bpm | 458 bpm | 454 bpm | 103.4 mmHg | 96.8 mmHg | Non-toxic | Active | 12.5% | 20% | Non-toxic | Active | Activity (Rattus norvegicus [25]): inactive
COc1ccc(Cl)cc1C(=O)NCCc1ccc(C(=O)OCCO[N+](=O)[O-])cc1 | 3.8% | 2.6% | 2.1% | 9.4% | 7.7% | 7.2% | 4.1% | 2.3% | Active | 435 bpm | 458 bpm | 454 bpm | 103.4 mmHg | 105.8 mmHg | Non-toxic | Active | 12.5% | 20% | Non-toxic | Active | Activity (Rattus norvegicus [25]): inactive
COc1ccc(Cl)cc1C(=O)NCCc1ccc(C(=O)O)cc1 [MEGLITINIDE] | – | – | – | – | – | – | – | – | – | – | – | – | – | – | – | Active | 8.8% | 30.5% | – | – | Activity (Rattus norvegicus [25]): inactive
